SIAE primary = blocks human sialic acid acetylesterase; SIAE FP-Rh probe binding, fluorescence polarization; 370,000 compounds, 0.69% hits; Q9HAT2; inhibition, % at 9.66 µM; AID 1053197;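 active = inhibition above a cutoff: mean of compounds within the control limits plus 3 SD of those, cut at about 17% in these data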;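 note: 0% = plate median of compound wells and 100% = probe without SIAE protein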
RBBP9 inhibitor = blocks human serine hydrolase RBBP9 | recombinant RBBP9, FP-Rh probe fluorescence polarization | inhibition, % at 7.94 µM | 220,000 compounds, 0.2% hits | AID 1515;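 active = inhibition above the campaign mean of all tested compounds plus 3 SD, cut at about 14% in these data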;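 note: plate controls were DMSO wells with RBBP9 for no effect and wells lacking RBBP9 protein for full effect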
Target sequence (O75884 whole entry, looked up): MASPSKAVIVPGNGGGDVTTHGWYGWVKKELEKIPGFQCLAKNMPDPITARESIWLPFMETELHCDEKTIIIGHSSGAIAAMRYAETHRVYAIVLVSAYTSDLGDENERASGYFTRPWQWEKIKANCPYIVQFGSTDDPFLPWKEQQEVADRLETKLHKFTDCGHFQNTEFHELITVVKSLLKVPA
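system = RBBP9 protein | input = RBBP9 at 2.5 µM in dispensed solution, before mixing | measured by = fluorescence polarization (mP), excitation 525 nm, emission 598 nm | incubation = enzyme-compound preincubation 30 min, then probe labeling 45 min, 25 °C | buffer or medium = Tris-NaCl-Pluronic buffer, pH 8.0 | compound = single dose 7.94 µM | also added = FP-Rh probe, 375 nM dispensing solution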
HTRA1 inhibitor = HTRA1 (human) protease inhibition; inhibition, % at 5.96 µM; recombinant HTRA1, FP-rhodamine activity-based probe, fluorescence polarization; AID 504803; 340,000 compounds, 0.5% hits; in the data active = inhibition above about 36%;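 note: 0% = enzyme with DMSO and 100% = wells lacking enzyme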
ABHD4 inh = ABHD4 (mouse) inhibition, primary FP screen | Q8VD66 | purified mABHD4, FP-Rh probe fluorescence polarization | inhibition, % at 8.92 µM | 370,000 compounds, 0.54% hits | AID 720543;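 active = inhibition exceeding the mean over every tested compound plus 3 SD, cut at about 30% in these data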;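 note: 0% = plate median of compound wells and 100% = S159A mutant with DMSO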
Target sequence (Q8VD66 whole entry, looked up): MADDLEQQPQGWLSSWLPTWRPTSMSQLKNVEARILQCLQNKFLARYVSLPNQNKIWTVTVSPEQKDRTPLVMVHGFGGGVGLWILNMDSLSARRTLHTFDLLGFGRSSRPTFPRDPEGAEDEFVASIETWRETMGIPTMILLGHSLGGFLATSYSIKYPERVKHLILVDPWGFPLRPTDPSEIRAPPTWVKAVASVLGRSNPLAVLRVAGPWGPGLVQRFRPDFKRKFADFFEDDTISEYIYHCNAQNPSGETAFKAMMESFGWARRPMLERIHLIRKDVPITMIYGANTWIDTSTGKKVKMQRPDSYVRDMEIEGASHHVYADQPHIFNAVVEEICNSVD
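Material: mouse ABHD4 enzyme, wild type; Benchmarks: S159A mutant high control, sample median low control; Buffer or medium: HEPES pH 7.0, NaCl, Pluronic buffer; Signal: fluorescence polarization; Read-out: percent inhibition of probe binding, normalized to plate controls; Timing: pre-incubation 45 min, probe exposure 60 min, at 25 °C; Dosing: 8.92 µM, single dose.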
mABHD4 conf = confirmation of mouse ABHD4 inhibitors | 1,800 compounds, 55% hits | inhibition, % at 8.92 µM | shares compounds with ABHD4 inh | purified mABHD4, FP-Rh probe fluorescence polarization;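 active = mean inhibition across replicates above the hit cutoff set in the primary screen, cut at about 30% in these data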;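 note: 0% = wild-type ABHD4 with DMSO and 100% = catalytically dead S159A mutant with DMSO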
Active calls of the source: *; . = no result shown. A selection: hits, their analogues and other compounds. The true share with any hit is near 1.4%.

SMILES | SIAE primary | RBBP9 inhibitor | HTRA1 inhibitor | ABHD4 inh | mABHD4 conf
O=C(N1CCC(Cc2ccccc2)CC1)n1ncc(C(O)(c2ccccc2)c2ccccc2)n1 | -3 | . | . | 77* | 69*
COc1cc(=O)oc(C=O)c1C | -5 | . | . | 2 | .
Cc1ccccc1N=Nc1c(N)[nH]n(-c2ccccc2)c1=O | 9 | . | . | 34* | 43*
C1=CC2c3ccccc3NC(c3ccncc3)C2C1 (configuration not stated) | 10 | -3 | 33 | 50* | 64*
CCCCN1C(=O)C(CC(=O)NCCc2ccccn2)CC(C(=O)N2CCCCCC2)=C1C (configuration not stated) | 0 | . | . | 2 | .
COc1cc(/C=C/c2ccc3cccc(OC)c3n2)c(OC(C)=O)c([N+](=O)[O-])c1 | 5 | -7 | 17 | 8 | .
O=C(NNc1nc2ccccc2s1)Nc1ccc(F)cc1 | 13 | 6 | 7 | 38* | 1
O=C(Nc1nnc(C2=COCCO2)o1)c1ccc(Cl)cc1 | -3 | -8 | 9 | 1 | .
O=C1C(Nc2ccccc2)=C(N2CCCCC2)C(=O)c2ccccc21 | 2 | 7 | 5 | 13 | .
COC(=O)C1=C(N)Oc2cc(N(C)C)ccc2C1c1ccccc1OC (configuration not stated) | 5 | 6 | 4 | 47* | -20
COc1ccc(OC)c(NC(=O)Nc2ccc(O)c3ccccc23)c1 | 10 | . | 17 | 33* | 41*
CNc1ccccc(C(=O)/C=C/c2ccccc2OC)c1=O | 4 | -5 | 31 | 26 | .
CC1=CC(C)(C)Nc2ccc(OC(=O)CN3C(=O)c4ccccc4C3=O)cc21 | 4 | 6 | -1 | 18 | .
O=C(NC1CCCN(Cc2ccccc2F)C1)c1cccs1 (configuration not stated) | 3 | . | 0 | -3 | .
Cc1ccc(C(=O)/C=C/c2ccc(-c3ccccc3[N+](=O)[O-])o2)cc1 | -2 | -5 | 13 | 36* | -3
CC1CCN(c2ccc(C(=O)O)cc2NS(=O)(=O)c2ccc(C(C)(C)C)cc2)CC1 | 6 | . | . | 42* | 52*
O=C(C1CCCN1S(=O)(=O)c1cccc2ccccc12)N1CCN(c2ccccc2)CC1 (configuration not stated) | 0 | . | . | -2 | .
COc1ccc(CN2CCN(Cc3c[nH]c4ccccc34)CC2)cc1 | 1 | . | 18 | 18 | .
CN1CC=C2C(C#N)=C(N)C(C#N)(C#N)C(c3ccsc3)C2C1 (configuration not stated) | 9 | 2 | 27 | 19 | .
Cc1ccc(C)c(N=Nc2nc3ccccc3n2C)c1 | 9 | -3 | 11 | 13 | .
Oc1ccc(Br)cc1C=Nc1ccc(Cl)cc1 | 6 | -9 | -1 | -2 | .
Cc1cc(NS(=O)(=O)c2ccc(NC(=O)Cc3ccc(Cl)c(Cl)c3)cc2)no1 | -7 | . | -7 | -2 | .
Cc1ccc(N(C)C)cc1 | 4 | . | . | -2 | .
CCCCCNC(=O)C(c1ccncc1)n1c(=O)c(-c2ccco2)nc2ccccc21 (configuration not stated) | 7 | . | . | 32* | 12
COC(=O)C1=C(C)N(Cc2ccccc2C(F)(F)F)C(=NCc2ccc(C(F)(F)F)cc2)NC1c1ccccc1 (configuration not stated) | -5 | . | . | 14 | .
SMILES | SIAE primary | RBBP9 inhibitor | HTRA1 inhibitor | ABHD4 inh | mABHD4 conf
O=C1C(Cl)=C(N2CCCCCC2)C(=O)N1c1ccccc1 | 3 | -13 | -11 | -2 | .
Cc1ccc(OC(=S)Nc2ccc(O)cc2)cc1 | 4 | 11 | 3 | 44* | 0
Cc1ccc(S(=O)(=O)NN=Cc2ccccc2Cl)cc1 | -6 | . | -4 | 2 | .
CCCC(C(=O)O)N1C(=O)/C(=C2\C(=O)N(C)c3ccccc32)SC1=S (configuration not stated) | 12 | . | 3 | 41* | 58*
COc1ccc(/C=C/C(=O)Nc2cccnc2Cl)cc1 | -4 | . | 8 | 97* | -4
CC(C)C[C@@H]1COc2cc(N3CCOCC3)ccc2S(=O)(=O)N1 | 1 | . | . | 0 | .
CC1(c2ccccc2)NC(=O)N(CC(=O)N2CCN(S(=O)(=O)c3cccc(C(F)(F)F)c3)CC2)C1=O (configuration not stated) | 10 | . | 0 | -6 | .
C[C@H](O)[C@@H]1C(=O)N2CCc3c([nH]c4cccc(-c5ccccc5)c34)[C@@H]2C[C@@H]1N(C)C(=O)c1ccco1 | -2 | . | . | -7 | .
O=C(O)c1ccc(N/N=C/c2ccc(-c3ccccc3Cl)o2)cc1 | 14 | -4 | -2 | 40* | 46*
Cc1ccccc1NC1=C/C(=N\S(=O)(=O)c2ccc(C(=O)O)cc2)c2ccccc2C1=O | 4 | . | 26 | 63* | 65*
CC(=S)/C=C1\Sc2ccccc2N1C | 1 | 3 | -2 | -13 | .
O=c1c2ccccc2sn1-c1cc(S(=O)(=O)N2CCOCC2)ccc1N1CCCC1 | 6 | 10 | -1 | 16 | .
COC(=O)[C@]12C[C@H](CC(=O)NCc3cccs3)C(=O)N(CCC3=CCCCC3)C1=C[C@H](C1CCCC1)O[C@@H]2C | -4 | . | . | -4 | .
Cc1ccc(C(=O)O)cc1-c1ccc(/C=C2\SC(=O)N(CC(=O)Nc3ccccc3)C2=O)o1 | -27 | 1 | -23 | 12 | .
Cn1c(-c2ccsc2)c(-c2cccs2)c2cc(-c3ccc4cc[nH]c4c3)ccc21 | 12 | . | 19 | 35* | 40*
O=C1NN(c2ccc(Cl)c(Cl)c2)C(=O)/C1=C/c1ccc(-c2ccccc2C(=O)O)o1 | 4 | . | 2 | 31* | 65*
CC(C)(C)c1ccc(C(=O)N2CCNCC2)cc1 | 1 | -9 | 0 | -1 | .
[O-][n+]1c2ccccc2[n+]([O-])c2cc(O)ccc21 | 10 | . | 28 | 31* | 35*
CC(=O)Nc1ccc(CN(C)c2c(C)nc3ccc(C(=O)N4CCN(C(=O)c5ccco5)CC4)cn23)cc1 | 13 | . | . | -2 | .
COc1ccc(NC(=O)CS(=O)CC(=O)N2CCN(C3CCCC3)CC2)cc1 (configuration not stated) | 0 | . | -8 | -3 | .

Screening data (PubChem)
